Screening data from PubChem BioAssay.
M18AAP inhibitor: PfM18AAP inhibitors, malaria aminopeptidase, primary screen, biochemical, QFRET, recombinant enzyme | M18 aspartyl aminopeptidase (Plasmodium falciparum 3D7) | AID 1822, 2009 | 290,000 tested, 1.2% active | H-Glu-NHMec fluorogenic cleavage | inhibition, % at 7.35 µM;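 active = inhibition above the campaign mean inhibition over all tested compounds plus 3 SD, cut at about 28% in these data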
IMP-1 inhibitor: IMP-1 metallo-beta-lactamase inhibitors, primary screen, biochemical, epi-absorbance readout, Pseudomonas aeruginosa enzyme. metallo-beta-lactamase IMP-1 (Pseudomonas aeruginosa). purified IMP-1, nitrocefin hydrolysis, epi-absorbance fluorescence. inhibition, % at 5.6 µM. 290,000 tested, 0.45% active. AID 1556, 2009;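 active = inhibition above the mean plus 3 SD of all compounds in the same screening run, cut at about 4.5% in these data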
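System – purified recombinant IMP-1 beta-lactamase · Input – IMP-1 dispensed at 0.2 nM · Timing – 15 min preincubation plus 25 min reaction at 25 °C · Signal – Epi-absorbance fluorescence, 480 nm excitation, 530 nm emission · Measure – percent IMP-1 inhibition derived from blank-referenced optical density · Controls – Enzyme-plus-DMSO low control, enzyme-free DMSO high control · Replication – singlicate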
HGIII-sPLA2 inh: human group III sPLA2 inhibitors, primary screen, biochemical, QFRET, BODIPY PC-A2 liposome substrate. Group 3 secretory phospholipase A2 (Homo sapiens), Q9NZ20. QFRET BODIPY PC-A2 liposome hydrolysis, fluorescence. inhibition, % at 12.2 µM. 370,000 tested, 0.56% active. AID 743126, 2013;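 active = inhibition above mean plus 3 SD of compounds lying within the high and low control bounds, cut at about 19% in these data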
Target sequence (Q9NZ20 whole entry, looked up): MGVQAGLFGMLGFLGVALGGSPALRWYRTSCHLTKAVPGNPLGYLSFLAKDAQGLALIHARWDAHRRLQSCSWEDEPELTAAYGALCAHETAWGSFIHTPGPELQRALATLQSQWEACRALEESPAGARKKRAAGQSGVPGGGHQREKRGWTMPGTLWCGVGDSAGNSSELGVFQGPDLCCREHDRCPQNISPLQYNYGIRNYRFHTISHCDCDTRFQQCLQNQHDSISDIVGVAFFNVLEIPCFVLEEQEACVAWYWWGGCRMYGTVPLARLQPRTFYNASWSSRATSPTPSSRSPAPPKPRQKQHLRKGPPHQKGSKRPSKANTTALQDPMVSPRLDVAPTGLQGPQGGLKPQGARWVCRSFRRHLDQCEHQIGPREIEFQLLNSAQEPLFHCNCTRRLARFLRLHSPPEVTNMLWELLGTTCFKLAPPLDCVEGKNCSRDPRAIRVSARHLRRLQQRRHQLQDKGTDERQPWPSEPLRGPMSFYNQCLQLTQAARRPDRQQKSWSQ
VIM-2 inh: VIM-2 metallo-beta-lactamase inhibitors, primary screen, biochemical, epi-absorbance readout, Pseudomonas aeruginosa enzyme. purified VIM-2, nitrocefin hydrolysis, epi-absorbance fluorescence. inhibition, % at 5.6 µM. 290,000 tested, 0.89% active;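 active = inhibition above the mean of all tested compounds plus 3 SD, cutoff set per screening run, cut at about 7.5% in these data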;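 note: red hydrolysis product quenches plate fluorescence so inhibitors raise well fluorescence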
Large screens that a line does not name were inactive. The list is not random: actives were taken first. Their share in the collection is about 2.4%.

CCCC[n+]1c(C)sc2cc(OC)ccc21	none
S=C(N/N=C/c1ccc(Cl)cc1)N1CCOCC1	M18AAP inhibitor 29.9
Cc1ccc2cc3cc(C(=O)N4CC(C)CC(C)C4)oc3nc2c1 (stereo not given)	none
Cc1nc2ccccc2c2oc(C(=O)N3CC(C)CC(C)C3)cc12 (stereo not given)	VIM-2 inh 9.8
COC(=O)[C@H](C(C)C)N1CCc2nnn(Cc3ccccc3)c2-c2cc(F)ccc2S1(=O)=O	none (no result: M18AAP inhibitor, IMP-1 inhibitor, VIM-2 inh)
CCOC(=O)N1CCc2[nH]c3ccc(C)cc3c2C1	VIM-2 inh 8.8
O=C(C1CCCN(S(=O)(=O)c2ccc([N+](=O)[O-])cc2)C1)N1CCN(Cc2ccccc2)CC1 (stereo not given)	none (no result: M18AAP inhibitor, IMP-1 inhibitor, VIM-2 inh)
Nc1ccccc1SSc1ccccc1N	none
COc1ccc(Cl)cc1NC(=O)Cn1nnc(C(=O)NCc2ccc3c(c2)OCO3)c1N	IMP-1 inhibitor 18
O=C(Nc1ccc(Oc2ccccc2)cc1)C1CCCN1S(=O)(=O)c1cccc2cccnc12 (stereo not given)	none (no result: M18AAP inhibitor, IMP-1 inhibitor, VIM-2 inh)
COC(=O)[C@@H](CC(C)C)NS(=O)(=O)N(Cc1ccccc1)[C@@H](CC(C)C)C(=O)OC	none (no result: M18AAP inhibitor, IMP-1 inhibitor, VIM-2 inh)
C=CCOc1ccc(C(=O)/C=C2/C(=O)Nc3ccccc32)cc1	none
COc1ccc(OC)c(S(=O)(=O)N(C)CC(=O)N2CCN(c3ccc(F)cc3)CC2)c1	none
Cc1nc2ccccc2c2c1C(=O)N(Cc1cccnc1)C2=O	VIM-2 inh 11
COc1ccc(Cl)cc1NC(=O)C1Cc2ccccc2CN1S(C)(=O)=O (stereo not given)	M18AAP inhibitor 28
Cc1cc(=O)oc2c(C)c(OCC(=O)NCCCN3CCOCC3)ccc12	VIM-2 inh 7.8
CCOC(=O)[C@]12Cc3c(cc(OC)c(OC)c3OC)[C@H]1N(C1CCCCC1)C(=O)c1cc(OC)ccc12	none (no result: M18AAP inhibitor, IMP-1 inhibitor, VIM-2 inh)
CC(=O)c1c(-c2ccccc2)c2cc(Cl)ccc2n(C)c1=O	none
Oc1c(Br)cc(Br)cc1C=Nc1cccnc1	M18AAP inhibitor 30, IMP-1 inhibitor 28
COC(=O)Cc1ccc(OC2(C)CCN(Cc3csc4ccccc34)C2)cc1 (stereo not given)	none (no result: M18AAP inhibitor, IMP-1 inhibitor, VIM-2 inh)
NNC(=O)CN1CCCc2ccccc21	none
CC(=O)OC[C@@H]1CN(Cc2ccccc2)C[C@H](n2cnc3c(NC4CCCC4)ncnc32)O1	none (no result: M18AAP inhibitor, IMP-1 inhibitor, VIM-2 inh)
CCN1CCN(c2ccc(NC(=O)c3ccc4c(c3)OCO4)cc2)CC1	VIM-2 inh 9.3
O=[N+]([O-])c1ccc(N/N=C/c2cccc(O)c2)cc1	M18AAP inhibitor 28.2
CCC[n+]1c(C)sc2c(OC)ccc(OC)c21	M18AAP inhibitor 28
O=P(O)(O)c1ccccc1OCCOCCOc1ccccc1P(=O)(O)O	VIM-2 inh 23
COC(=O)c1cc(-c2ccc(Br)cc2)c2c(=O)[nH]c(=O)n(C)c2n1	none
OCCN1CCN(C(=S)c2ccc(Br)cc2)CC1	M18AAP inhibitor 30
C=CCOc1ccccc1C(=O)/C=C1/C(=O)Nc2ccccc21	M18AAP inhibitor 31
Cc1ccnc(N2C(=O)c3ccccc3C2O)c1 (stereo not given)	none
O=C(NCc1ccco1)c1cnn2c(C(F)(F)F)cc(-c3cccs3)nc12	VIM-2 inh 9.3
CCOc1ccccc1-n1c(SCC(=O)N(CC)CC)nnc1-c1ccccn1	IMP-1 inhibitor 5.7
COc1ccc(-n2nc([N+](=O)[O-])c(=NC3CCN(Cc4ccccc4)CC3)n2O)cc1	IMP-1 inhibitor 9.4
CC(=O)n1cc([C@@H]2C=C(C(=O)NCc3ccccc3)O[C@H](OCc3ccc(CO)cc3)C2)c2ccccc21	none (no result: M18AAP inhibitor, IMP-1 inhibitor, VIM-2 inh)
O=C1C(Cl)=C(N2CCOCC2)C(=O)N1c1ccc(Br)cc1	none
CC[C@H](C)[C@@H]1NC(=O)c2cc([N+](=O)[O-])cc(I)c2NCC[C@@H](C(N)=O)NC(=O)[C@H](CCCN=C(N)N)NC1=O	none
CCCCC(=O)Nc1ccc(C(=O)NCC2COc3ccccc3O2)cc1 (stereo not given)	none (no result: M18AAP inhibitor, IMP-1 inhibitor, VIM-2 inh)
CCOC(=O)Cc1nc(N2CCN(CCN)CC2)c2c(C)c(C(=O)OCC)sc2n1	none (no result: M18AAP inhibitor, IMP-1 inhibitor, VIM-2 inh)
CCOC(=O)C1CCCN(C(=O)c2cc(-c3ccco3)nc3ccccc23)C1 (stereo not given)	none (no result: M18AAP inhibitor, IMP-1 inhibitor, VIM-2 inh)
CCC(=O)N1CCN(c2ccc(NC(=O)c3ccc4c(c3)OCO4)cc2)CC1	none
CCOc1cc(NC(=S)Nc2ccc(Cl)cc2)c(OCC)cc1NC(C)=O	M18AAP inhibitor 31
Cn1c2ccc(F)cc2c2nnc(SCCN3CCOCC3)nc21	VIM-2 inh 7.8
CSc1nc(C)c2c(n1)N(c1ccc(F)cc1)CC2	none
COC(=O)c1ccccc1NC1OC(=O)c2ccccc21 (stereo not given)	none
O=C(NCc1cccs1)C1CCCN(c2nc3ccccc3o2)C1 (stereo not given)	IMP-1 inhibitor 4.8
O=c1oc2ccc(NS(=O)(=O)c3cccc4cccnc34)cc2s1	M18AAP inhibitor 31
OCCCc1nc2n(n1)C(c1ccccc1)C=C(c1ccc(F)cc1)N2 (stereo not given)	none
Cn1cc(SCC(=O)N2CCCc3ccccc32)c2ccccc21	IMP-1 inhibitor 6.9
COc1ccc(S(=O)(=O)N2CCN(C(=O)CSc3nc4ccccc4nc3N3CCCCC3)CC2)cc1	none (no result: M18AAP inhibitor, IMP-1 inhibitor, VIM-2 inh)
Cc1ccc(N2C(=O)c3ccccc3C2C(=O)c2ccc(O)cc2O)cc1 (stereo not given)	M18AAP inhibitor 30.1
CCCN1CCCCC(NC(=O)c2c(F)cccc2F)C1=O (stereo not given)	none (no result: M18AAP inhibitor, IMP-1 inhibitor, VIM-2 inh)
O=C(O)c1cccc(S(=O)(=O)Nc2ccc3oc(=O)sc3c2)c1	M18AAP inhibitor 42
CCc1nc(NCCCN2CCOCC2)c2oc3ccccc3c2n1	VIM-2 inh 11
Cc1c(CC(=O)N[C@@H](C)C(=O)O)c(=O)oc2c(C)c3occ(-c4ccccc4)c3cc12	VIM-2 inh 10.1
CCN(C(=O)COC(=O)c1ccc(Sc2ncn[nH]2)c([N+](=O)[O-])c1)c1ccccc1	none (no result: M18AAP inhibitor, IMP-1 inhibitor, VIM-2 inh)
CCCNC(=O)c1ccc(N2CCC3(CC2)CC(c2ccccc2)=NO3)c(NC(=O)Cc2ccc(F)cc2)c1	IMP-1 inhibitor 9.9
COc1ccc(/C=C2/SC(=O)N(CCC(=O)Nc3ccc(C)cc3)C2=O)cc1OC	none
Cc1ccc2nc(C(Cl)(Cl)Cl)nc(N/N=C/c3ccncc3)c2c1	VIM-2 inh 11
Cc1ccc(C)c(S(=O)(=O)Nc2ccc3oc(C)c(C(=O)O)c3c2)c1	IMP-1 inhibitor 6.0
Cc1ccc(-c2nc3c(c(SCC(=O)N4CCOCC4)n2)Cc2c(CO)cnc(C)c2O3)cc1	IMP-1 inhibitor 8.9
O=C(NCc1cccnc1)C(=O)c1c[nH]c2ccccc12	none
Cc1ccccc1-n1c(SCC(=O)N2CCOCC2)nc(O)c(Cc2ccccc2)c1=O	IMP-1 inhibitor 5.2
CC(C(Sc1ccccc1N)c1ccccc1)[N+](=O)[O-] (stereo not given)	M18AAP inhibitor 31
CS(=O)(=O)Nc1ccc(-c2ccc(/C=C3\SC(N)=NC3=O)o2)cc1	VIM-2 inh 8.8
CC(C)C[C@H](NC(=O)c1ccccn1)C(=O)N1CCC[C@H]1C(=O)NCc1ccccc1	none (no result: M18AAP inhibitor, IMP-1 inhibitor, VIM-2 inh)
